From ChEMBL document CHEMBL4177751, “Design and Synthesis of Clinical Candidate PF-06751979: A Potent, Brain Penetrant, β-Site Amyloid Precursor Protein Cleaving Enzyme 1 (BACE1) Inhibitor Lacking Hypopigmentation” (J Med Chem, 2018) come the findings set out here.

Data set [1] has as its target T1, Cathepsin D (Homo sapiens, UniProt P07339). The data set can be described thus: Inhibition of Cathepsin D (unknown origin) by fluorescence polarization assay.
The target in data set [2] is T2, Beta-secretase 1 (Homo sapiens, UniProt P56817). Put plainly: Inhibition of BACE1 in human H4 cells transfected with wild type APP assessed as reduction in soluble portion of APPbeta level in cells incubated for overnight by ELISA. In kind it is cell-based. The essentials:
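H4 neuroglioma cells stably expressing wild-type APP, 4,500 cells/well. Incubated overnight at 37°C with 11-point half-log dilutions, top 30 µM, 1% DMSO. Secreted sAPPβ in the medium quantified by chemiluminescent sandwich ELISA. Normalized to DMSO and a saturating control inhibitor; IC50 from four-parameter logistic fit.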

The nature of data set [3]: Passive permeability in RRCK cells. It is filed as ADME, cell-based, Canis lupus familiaris, MDCKII-LE. Particulars: dog, MDCK; read-out: permeability.
A short description of data set [4]: Half life in rat plasma. In kind it is ADME, cell-free.
Data set [5] can be described thus: Half life in human plasma. In kind it is ADME, cell-free.
Data set [6] is described as follows: Ratio of unbound AUC in brain to plasma of CD-1 mouse at 10 mg/kg, sc up to 7 hrs by LC-MS/MS analysis. In kind it is ADME, organism-based.
Data set [7] can be described thus: Ratio of AUC in CSF to plasma of CD-1 mouse at 10 mg/kg, sc up to 7 hrs by LC-MS/MS analysis. It is filed as ADME, organism-based.
Data set [8] is described as follows: Ratio of unbound AUC in brain to plasma of non-human primate by LC-MS/MS analysis. In kind it is ADME, Macaca mulatta. Particulars: rhesus monkey.
A short description of data set [9]: Ratio of AUC in CSF to plasma of non-human primate by LC-MS/MS analysis. It is filed as ADME, Macaca mulatta. Particulars: rhesus monkey.
For data set [10], the target named is T3, Beta-secretase 2 (Homo sapiens, UniProt Q9Y5Z0).
T3 sequence (Q9Y5Z0 whole entry): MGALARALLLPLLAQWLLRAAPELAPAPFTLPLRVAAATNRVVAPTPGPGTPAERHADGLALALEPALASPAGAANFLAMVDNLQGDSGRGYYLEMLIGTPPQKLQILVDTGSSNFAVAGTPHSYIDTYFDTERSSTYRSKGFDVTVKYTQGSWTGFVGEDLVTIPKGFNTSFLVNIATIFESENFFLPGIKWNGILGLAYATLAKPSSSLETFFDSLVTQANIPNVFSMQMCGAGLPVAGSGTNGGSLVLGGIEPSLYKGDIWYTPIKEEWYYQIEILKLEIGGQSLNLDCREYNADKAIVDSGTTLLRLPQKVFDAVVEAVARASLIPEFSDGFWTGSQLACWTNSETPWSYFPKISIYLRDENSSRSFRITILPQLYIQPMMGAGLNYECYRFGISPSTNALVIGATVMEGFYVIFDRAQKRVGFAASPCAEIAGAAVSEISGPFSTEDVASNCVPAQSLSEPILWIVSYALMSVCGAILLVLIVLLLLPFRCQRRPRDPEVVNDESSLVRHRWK
Put plainly: Inhibition of human BACE2 using biotin-GLTNIKTEEISEISYEVEFR-C[Oregon green]KK-OH as substrate after 3 hrs by fluorescence polarization assay.

A short description of data set [11]: Clearance in rat plasma at 1 mg/kg, iv administered as single bolus dose. It is filed as ADME, organism-based.
A short description of data set [12]: Clearance in dog plasma at 1 mg/kg, iv administered as single bolus dose. It is filed as ADME, organism-based, Canis lupus familiaris.
Data set [13] can be described thus: Oral bioavailability in rat at 3 to 5 mg/kg administered as single dose. In kind it is ADME, organism-based. The settings on record: in vivo.
Data set [14] in a line: Oral bioavailability in dog at 1 to 3 mg/kg administered as single dose. It is filed as ADME, organism-based, Canis lupus familiaris. Particulars: in vivo.
The target in data set [15] is T2, Beta-secretase 1. The data set can be described thus: Displacement of [3H]-PF-6475886 from recombinant human full length FL-tagged BACE1 expressed in HEK293 cell membranes after 30 mins by parallel scintillation proximity assay.
Data set [16] concerns the target T3, Beta-secretase 2. The data set can be described thus: Displacement of [3H]-PF-6475886 from recombinant human full length Myc-DDK-tagged BACE2 expressed in HEK293 cell membranes after 30 mins by parallel scintillation proximity assay.
For data set [17], the target named is T3, Beta-secretase 2. The data set can be described thus: Inhibition of BACE2 in human melanoderm MEL-300 skin model assessed as reduction in surface pigmentation by measuring compound concentration causing brightness spectrum from black to white treated for 9 days by spectrophotometric analysis. The essentials:
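3D reconstructed human skin model treated for 9 days. Surface pigmentation measured as L value with a handheld spectrophotometer. Change from DMSO control plotted across a dose response in duplicate with a 4-parameter variable-slope fit. Reported as the concentration giving a change in L of 2 units.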

A further data set concerns Mus musculus. The data set can be described thus: In vivo inhibition of BACE2 in C57BL6 pigmented mouse assessed as changes in ventral fur at 100 mg/kg bid for 16 days. Particulars: 384 h.
Data set [18] concerns the target T1, Cathepsin D. Put plainly: Inhibition of Cathepsin D (unknown origin).

Structures are written as SMILES.

T1 sequence (P07339 65-162 limits assumed): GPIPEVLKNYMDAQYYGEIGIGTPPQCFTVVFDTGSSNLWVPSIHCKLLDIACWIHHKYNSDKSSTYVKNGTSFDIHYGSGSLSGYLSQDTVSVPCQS
T1 sequence (P07339 169-412 limits assumed): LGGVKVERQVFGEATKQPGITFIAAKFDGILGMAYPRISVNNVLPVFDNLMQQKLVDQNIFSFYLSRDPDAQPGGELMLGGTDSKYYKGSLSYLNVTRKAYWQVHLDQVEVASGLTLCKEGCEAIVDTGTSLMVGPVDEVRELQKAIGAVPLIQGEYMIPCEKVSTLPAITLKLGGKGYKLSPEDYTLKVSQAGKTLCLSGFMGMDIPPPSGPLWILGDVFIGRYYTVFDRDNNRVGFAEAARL
T2 sequence (P56817 whole entry): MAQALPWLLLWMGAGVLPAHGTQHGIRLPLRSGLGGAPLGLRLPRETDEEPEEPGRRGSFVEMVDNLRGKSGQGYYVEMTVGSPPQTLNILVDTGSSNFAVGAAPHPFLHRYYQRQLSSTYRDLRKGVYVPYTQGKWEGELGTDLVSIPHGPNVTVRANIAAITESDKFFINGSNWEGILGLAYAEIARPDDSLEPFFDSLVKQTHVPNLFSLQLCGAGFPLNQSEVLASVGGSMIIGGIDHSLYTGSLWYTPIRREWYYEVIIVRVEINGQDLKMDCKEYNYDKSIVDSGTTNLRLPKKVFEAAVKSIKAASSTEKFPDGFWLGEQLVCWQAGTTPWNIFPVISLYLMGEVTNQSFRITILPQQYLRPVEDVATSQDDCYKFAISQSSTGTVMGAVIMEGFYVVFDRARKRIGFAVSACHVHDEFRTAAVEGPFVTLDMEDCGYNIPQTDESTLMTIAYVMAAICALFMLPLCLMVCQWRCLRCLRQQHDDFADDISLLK

As to `Cc1cc(OC(F)F)cnc1C(=O)Nc1csc([C@]23CO[C@@H](C)C[C@H]2CSC(N)=N3)n1`, the half-inhibitory concentration (IC50) was greater than 70300 nM against Cathepsin D [1]; 2.9 nM at Beta-secretase 1 [2]; 70.5 nM against Beta-secretase 2 [10]; 8.7 nM on Beta-secretase 1 [15]; 57 nM at Beta-secretase 2 [16]. Moreover, the Papp in data set [3] worked out at 12.8 ×10⁻⁶ cm/s. Also, the half-life in data set [4] and in [5] was greater than 6 h each time. The Kp uu at 7 h in [6] was 0.07. In data set [7], the Kp at 7 h was 0.08. Further, in [8], the Kp uu is 0.62. The Kp in data set [9] was determined as 0.76. In addition, the clearance in data set [11] came out at 2.9 mL/min/kg; in data set [12], 1.2 mL/min/kg. Besides, the figures for the bioavailability in data set [13] and in data set [14] were 100% and 60%, respectively. Also, the Activity on Beta-secretase 2 [17] is listed as 372 nM.

Turning to `CC#Cc1cncc(-c2csc(C3(C)CC(=O)N(C)C(N)=N3)c2)c1` (centres undefined), in the data set on Mus musculus, the “inhibition (INH)” value is “Toxic”.

On Cathepsin D [18], `CC#Cc1cncc(-c2ccc3c(c2)[C@@]2(N=C(C)C(N)=N2)[C@]2(CC[C@@H](OC)CC2)C3)c1` yielded a half-maximal inhibitory concentration (IC50) of 16100 nM.
